# Results published in ChEMBL document CHEMBL3399923, “Design and synthesis of new bioisosteres of spirooxindoles (MI-63/219) as anti-breast cancer agents” (Bioorg Med Chem, 2015).
# Columns and labels:
# MCF7 = assay: Cytotoxicity against human MCF7 cells after 48 hrs by MTT assay; assay type: functional, cell-based; settings: MCF7, 48 h
# Summary of the method: (§1)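 MTT viability screen for cytotoxicity across the breast cancer and normal kidney epithelial lines; IC50 reported in µM.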
# Vero = assay: Cytotoxicity against African green monkey Vero cells after 48 hrs by MTT assay; assay type: cell-based; settings: Chlorocebus sabaeus; summary of the method: as §1
# HEK293 = assay: Cytotoxicity against human HEK293 cells after 48 hrs by MTT assay; assay type: cell-based; settings: HEK293, 48 h; summary of the method: as §1
# MDA-MB-231 = assay: Cytotoxicity against human MDA-MB-231 cells after 48 hrs by MTT assay; assay type: functional, cell-based; settings: MDA-MB-231, 48 h; summary of the method: as §1
Structure (SMILES),IC50 (MCF7),IC50 (Vero),IC50 (HEK293),IC50 (MDA-MB-231)
CN(C)CCOc1ccc(C(=O)C2[C@H](c3ccccc3)[C@@H](c3ccccc3)NC23C(=O)Nc2ccc([N+](=O)[O-])cc23)cc1 (some centres not stated),17.2 µM,28.8 µM,24.2 µM,17.8 µM
O=C(c1ccc(OCCN2CCCCC2)cc1)C1[C@H](c2ccccc2)[C@@H](c2ccccc2)NC12C(=O)Nc1ccccc12 (some centres not stated),13.9 µM,32.4 µM,30.8 µM,28.2 µM
CCN1C(=O)C2(N[C@H](c3ccccc3)[C@@H](c3ccccc3)C2C(=O)c2ccc(OCCN3CCOCC3)cc2)c2ccccc21 (some centres not stated),> 50 µM,> 50 µM,> 50 µM,> 50 µM
O=C(c1ccc(OCCN2CCCC2)cc1)C1[C@H](c2ccccc2)[C@@H](c2ccccc2)NC12C(=O)Nc1ccccc12 (some centres not stated),23 µM,19.4 µM,25.3 µM,16.8 µM
O=C(c1ccc(OCCN2CCOCC2)cc1)C1[C@H](c2ccccc2)[C@@H](c2ccccc2)NC12C(=O)Nc1ccc([N+](=O)[O-])cc12 (some centres not stated),24.7 µM,> 50 µM,45.4 µM,> 50 µM
O=C(c1ccc(OCCN2CCOCC2)cc1)C1[C@H](c2ccccc2)[C@@H](c2ccccc2)NC12C(=O)Nc1ccccc12 (some centres not stated),> 50 µM,> 50 µM,> 50 µM,> 50 µM
CC(CN(C)C)Oc1ccc(C(=O)C2[C@H](c3ccccc3)[C@@H](c3ccccc3)NC23C(=O)Nc2ccccc23)cc1 (some centres not stated),20.5 µM,> 50 µM,> 50 µM,> 50 µM
O=C(c1ccccc1)C1[C@H](c2ccc(O)cc2)[C@@H](c2ccccc2)NC12C(=O)Nc1ccccc12 (some centres not stated),36.3 µM,> 50 µM,> 50 µM,37.3 µM
